According to ChEMBL document CHEMBL1136517, “Optimization of alpha-acylaminoketone ecdysone agonists for control of gene expression” (Bioorg Med Chem Lett, 2003):

Assays:
[1] = target: T1, Ecdysone receptor (Choristoneura fumiferana, UniProt O77240); assay: Dose affording 50% of maximum transactivation for ecdysone receptor from Choristoneura fumiferana (CfEcR) and a luciferase reporter gene in CHO cells; type: functional, cell-based
T1 sequence (O77240 whole entry): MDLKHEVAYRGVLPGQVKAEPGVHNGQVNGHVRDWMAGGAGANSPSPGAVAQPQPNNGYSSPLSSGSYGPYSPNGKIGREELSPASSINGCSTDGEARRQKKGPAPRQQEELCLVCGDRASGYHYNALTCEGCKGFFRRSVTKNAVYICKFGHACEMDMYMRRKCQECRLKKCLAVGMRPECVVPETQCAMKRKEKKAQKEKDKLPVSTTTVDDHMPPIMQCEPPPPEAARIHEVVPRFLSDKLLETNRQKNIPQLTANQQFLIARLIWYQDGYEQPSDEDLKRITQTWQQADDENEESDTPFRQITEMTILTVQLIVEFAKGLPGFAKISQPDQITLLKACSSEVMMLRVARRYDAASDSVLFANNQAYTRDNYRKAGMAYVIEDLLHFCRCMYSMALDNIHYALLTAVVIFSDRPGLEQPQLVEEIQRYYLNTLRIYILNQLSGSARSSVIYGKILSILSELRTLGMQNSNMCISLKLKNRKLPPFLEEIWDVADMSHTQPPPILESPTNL
Procedure, shortened: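 CHO cells stably carrying GAL4 DBD(1-147)-CfEcR(DEF) and VP16-bRXR-LmUSP chimera cassettes (Zeocin selection), plus GAL4 RE-luciferase reporter (clone 27-63, hygromycin). Cells plated at 2.5 × 10⁴ cells mL⁻¹. DMSO ligand stocks diluted 300-fold; 8 concentrations, 33 to 0.01. Luciferase read 48 h after treatment. Value is the dose giving 50% of maximum transactivation.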

[2] = target: T2, Ecdysone receptor (Choristoneura fumiferana) (UniProt O77240); assay: Ratio of maximum level of gene expression (ecdysone receptor and luciferase gene) of compound to maximum level of gene expression with GSTM-E expressed as RMFI; type: functional
T2 sequence (whole entry): T1 sequence (O77240 whole entry)
Procedure, shortened: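 CHO clone 27-63 stably carries GAL4 DBD–CfEcR(DEF) plus VP16–RXR/LmUSP chimera, selected with Zeocin. A GAL4-RE luciferase reporter was added and selected with hygromycin. Cells plated at 2.5 × 10⁴ cells/mL. DMSO ligand stocks diluted 300-fold, tested at 8 concentrations from 33 to 0.01. Luciferase measured 48 h after treatment. RMFI is maximum expression relative to that of the standard agonist control.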

[3] = target: T3, Ecdysone receptor (Bombyx mori) (UniProt P49881); assay: Ratio of maximum level of gene expression (ecdysone receptor and beta-galactosidase receptor) of compound to maximum level of gene expression with GSTM-E expressed as RMFI; type: functional
T3 sequence (whole entry): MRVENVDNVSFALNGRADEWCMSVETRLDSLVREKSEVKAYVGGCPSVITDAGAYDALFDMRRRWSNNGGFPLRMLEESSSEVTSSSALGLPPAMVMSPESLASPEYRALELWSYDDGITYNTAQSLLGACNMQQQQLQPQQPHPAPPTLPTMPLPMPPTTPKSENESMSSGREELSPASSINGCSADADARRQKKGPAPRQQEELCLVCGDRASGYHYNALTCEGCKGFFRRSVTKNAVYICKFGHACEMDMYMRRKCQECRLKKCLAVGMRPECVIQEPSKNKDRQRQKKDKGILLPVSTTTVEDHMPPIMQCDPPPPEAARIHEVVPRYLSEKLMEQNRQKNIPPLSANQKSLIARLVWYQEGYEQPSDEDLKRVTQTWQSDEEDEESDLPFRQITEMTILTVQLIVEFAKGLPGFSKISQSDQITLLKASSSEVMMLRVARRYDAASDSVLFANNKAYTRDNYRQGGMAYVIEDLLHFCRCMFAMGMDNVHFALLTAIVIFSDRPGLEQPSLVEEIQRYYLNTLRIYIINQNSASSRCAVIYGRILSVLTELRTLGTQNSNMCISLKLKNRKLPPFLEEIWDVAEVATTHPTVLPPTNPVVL
Procedure, shortened: (§1)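 HEK-293 clone Z3 stably expressing BmEcR with a β-galactosidase reporter, selected with G418 (450) and puromycin (100 ng/mL). Cells seeded at 2.5 × 10⁴ cells/mL and held 24 h at 37 °C in 5% CO₂. Ligands came from 10 mM DMSO stocks diluted […] in medium, with final DMSO 0.03%. Bioluminescent β-gal read at 48 h, room temperature. Fold induction is treated RLU over DMSO RLU. EC50 is the dose giving 50% of maximum transactivation. RMFI is maximum expression relative to that of the standard agonist control.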

[4] = target: T4, Ecdysone receptor (Bombyx mori, UniProt P49881); assay: Dose affording 50% of maximum transactivation for ecdysone receptor from Bombyx mori (BmEcR) and a beta-galactosidase reporter gene in HEK293 cell-line; type: functional, cell-based; procedure, shortened: as §1
T4 sequence (P49881 whole entry): T3 sequence (whole entry)

Row | SMILES | EC50 [1] | Ratio [2] | Ratio [3] | EC50 [4]
1 | CCC(CC)(NC(=O)c1cccc(OC)c1C)C(=O)c1cc(C)cc(C)c1 | 6230 nM | 0.54 | 0.61 | 4530 nM
2 | COc1cccc(C(=O)NC2(C(=O)c3cc(C)cc(C)c3)CCC2)c1C | 10000 nM | 0.89 | 0.69 | 8520 nM
3 | COc1cccc(C(=O)NC2(C(=O)c3cc(C)cc(C)c3)CCS(=O)(=O)CC2)c1C | 30000 nM | 0.04 | 0.1 | 15000 nM
4 | COc1cccc(C(=O)NC2(C(=O)c3cc(C)cc(C)c3)CCCC2)c1C | 1910 nM | 0.86 | 0.85 | 1870 nM
5 | CCc1ccc(C(=O)NC2(C(=O)c3cc(C)cc(C)c3)CCCCC2)cc1 | – | – | 0.63 | 1510 nM
6 | COc1cccc(C(=O)NC2(C(=O)c3cc(C)cc(C)c3)CCSCC2)c1C | 1800 nM | 0.85 | 0.98 | 1600 nM
7 | COc1cccc(C(=O)NC2(C(=O)c3cc(C)cc(C)c3)CC2)c1C | 33300 nM | 0.09 | 0.22 | 20400 nM
8 | COc1cccc(C(=O)NN(C(=O)c2cc(C)cc(C)c2)C(C)(C)C)c1C [METHOXYFENOZIDE] | 280 nM | 1.02 | 1.03 | 100 nM
9 | COc1cccc(C(=O)NC2(C(=O)c3cc(C)cc(C)c3)CCOCC2)c1C | 10000 nM | 0.96 | 0.18 | 10000 nM
10 | COc1ccccc1C(=O)C1(NC(=O)c2cccc(OC)c2C)CCCCCC1 | 3360 nM | 0.66 | 0.78 | 1940 nM
11 | CCc1c(OC)cccc1C(=O)NC1(C(=O)c2cc(C)cc(C)c2)CCCCC1 | 1250 nM | 0.89 | 0.85 | 1810 nM
12 | CCc1c(C(=O)NC2(C(=O)c3cc(C)cc(C)c3)CCCCC2)ccc2c1OCCO2 | 390 nM | 0.91 | 0.89 | 740 nM
13 | COc1cccc(C(=O)NC2(C(=O)c3cc(C)cc(C)c3)CCCCCC2)c1C | 2970 nM | 0.88 | 0.69 | 1610 nM
14 | COc1ccccc1C(=O)C1(NC(=O)c2cccc(OC)c2C)CCCCC1 | 1030 nM | 0.71 | 0.84 | 980 nM
15 | COc1cccc(C(=O)NC(C)(C)C(=O)c2cc(C)cc(C)c2)c1C | 41900 nM | 0.29 | 0.17 | 10000 nM
16 | Cc1cc(C)cc(C(=O)C2(NC(=O)c3ccc4c(c3C)OCO4)CCCCC2)c1 | 3220 nM | 0.91 | 0.81 | 3680 nM
17 | COc1ccccc1C(=O)C1(NC(=O)c2cccc(OC)c2C)CCCC1 | 6610 nM | 0.67 | 0.7 | 5160 nM
18 | COc1cccc(C(=O)NC2(C(=O)c3cc(C)cc(C)c3)CCCCC2)c1C | 1110 nM | 0.96 | 0.99 | 1410 nM
19 | CCc1c(OC)cccc1C(=O)NN(C(=O)c1cc(C)cc(C)c1)C(C)(C)C | 410 nM | 1 | 1 | 250 nM
